Test results as given in PubChem BioAssay AID449763 (Sanford-Burnham Center for Chemical Genomics, 2010).
Screen size: about 330,000 compounds; about 1,100 (0.33%) were called active.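 The calls were made as follows: active = at 10 µM dose, activation of 40% or more, normalized to positive control; inactive = the rest.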 Many of the other results were omitted from the sample, so actives are more common in it than they were.

Test: activators of apoptotic CHOP UPR arm, primary screen, cell-based, CHO-CHOP luciferase reporter, luminescence, uHTS (AID 449763);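 also: 100% = tunicamycin at 10 µg/mL and 0% = DMSO alone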
Details: at 10 µM, stronger effect = higher value, percent of tunicamycin response over DMSO baseline
Outline: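 System: CHO-CHOP luciferase reporter cell line | Buffer or medium: F12 medium containing 10% fetal bovine serum | Doses: One dose, 10 µM in 0.5% DMSO | Times: 6 h compound exposure at 37 °C after overnight seeding | Signal: Luciferase luminescence | Read-out: % activation vs tunicamycin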

Structure (SMILES)	activation
CCOCCc1nn2c(=O)cc(CSCC(=O)Nc3cccc(C)c3C)nc2s1	-1.45% (inactive)
CC1(C)CC(=O)C=C(NC2CC(C)(C)NC(C)(C)C2)C1	0.506% (inactive)
Cn1cc(CN2CCCC(CO)C2)c(-c2ccc(Oc3ccccc3)cc2)n1 (stereo not given)	-1.18% (inactive)
O=C(NNc1cc(Cl)ccc1Cl)c1cccnc1Cl	0.393% (inactive)
Fc1ccccc1/C=C1\CCCC2=C1Nc1ncnn1C2c1ccccc1F (stereo not given)	90.9% (active)
COc1ccc(/C=N/Nc2cc(N3CCOCC3)nc(C)n2)c(OC)c1	8.25% (inactive)
CCCc1nn(C)c2c(=O)[nH]c(-c3cc(S(N)(=O)=O)ccc3OCC)nc12	0.336% (inactive)
CC(C)[C@H](NC(=O)N1c2ccccc2NC(=O)[C@@H]1C(C)C)C(=O)N[C@H](C(=O)O)c1ccccc1	-2.11% (inactive)
CCOC(=O)CN(C(=O)CN1CCOCC1)c1ccc(Br)cc1	-1.27% (inactive)
O=C(N/N=C\c1cc2c(cc1Cl)OCO2)c1ccc(Br)s1	51.5% (active)
Cc1cc(C)nc(SCC(=O)N(C)C)n1	-0.00178% (inactive)
CCOC(=O)c1sc(NC(=O)CCN2CCOCC2)c(C(=O)OCC)c1C	43.2% (active)
Cc1cccc(OCc2nnc(SCc3nc4cc(C(F)(F)F)ccc4c(=O)[nH]3)o2)c1	1.49% (inactive)
CCOC(=O)c1c(NC(=O)CCCN2CCOCC2)sc2c1CC(C)(C)OC2	-2.37% (inactive)
Cc1ccc(Cc2cnc(NC(=O)/C(C#N)=C/c3ccc(-c4cccc([N+](=O)[O-])c4)o3)s2)cc1	73.3% (active)
COc1ccc(OC)c(NC(=O)CSc2nc(-c3ccccc3)cc(=O)[nH]2)c1	4.07% (inactive)
Cc1ccc(CN2CCN(c3ncccn3)CC2)c(C)c1	0.144% (inactive)
O=C(NC1CCN(Cc2ccccc2)CC1)c1ccc(Oc2cc(Cl)cc(Cl)c2)o1	0.679% (inactive)
CCCCC[C@H]1CN(C2CCCCC2)C(=O)[C@@H]1CC(=O)NCc1ccc(OC)cc1	0.258% (inactive)
COC(=O)c1ccc(C(=O)Nc2cc(Cl)ccc2Cl)cc1NC(=O)c1ccccc1C	49.7% (active)

Structure (SMILES)	activation
COc1ccc(/C=N/N=C2/C(=O)Nc3ccccc32)cc1O	10.4% (inactive)
COc1ccc(Cl)cc1S(=O)(=O)N1CCN(CC(=O)C(C)(C)C)CC1	-1.27% (inactive)
CCCCOc1ccc(N(CC(=O)NCC2CCCO2)C(=O)CCC(=O)Nc2cc(C)ccn2)cc1 (stereo not given)	-1.23% (inactive)
CCOC(=O)Nc1sc(C(=O)N(C)C)c(C)c1C(=O)OCC	-4.31% (inactive)
CCOC(=O)c1cnc(Nc2nc3ccccc3o2)nc1CSC(=S)N1CCCCC1	152% (active)
Cc1cccc(Nc2nc3c(S(=O)(=O)c4ccccc4)nnn3c3ccccc23)c1C	145% (active)
O=C1Nc2cc(Cl)c(Cl)cc2N(O)N1c1ccccc1Cl	0.176% (inactive)
CCN(C(=O)CSc1ncnc2sccc12)c1c(N)n(Cc2ccccc2)c(=O)[nH]c1=O	-3.54% (inactive)
Cn1cccc1/C=N/NC(=O)c1ccc(OC(F)(F)C(F)F)cc1	2.77% (inactive)
CC1CCCCC1NC(=O)CSc1nnc(-c2ccncc2)n1CCCN(C)C (stereo not given)	-1.77% (inactive)
Cc1ccc(C(C[N+](=O)[O-])c2c(C)cc3ccccn23)cc1 (stereo not given)	-0.989% (inactive)
C/C(=N\NC(=O)c1cccc(N2CCCC2=O)c1)c1ccc(N)cc1	1.34% (inactive)
Cc1ccc(Nc2nc(N)nc(CSc3nnc(C)s3)n2)cc1	4.12% (inactive)
CCn1c(SCc2ccccc2)nc2cc(OC)c(OC)cc2c1=O	-0.179% (inactive)
N#Cc1ccsc1NC(=O)CN1CCN(S(=O)(=O)c2cc(Cl)ccc2Cl)CC1	-1.62% (inactive)
Cc1ccc(S(=O)(=O)c2nnn3c2nc(N2CCN(c4ccccn4)CC2)c2ccccc23)cc1	1.19% (inactive)
O=C(Nc1ccc(N2CCN(C(=O)c3ccccc3)CC2)c(Cl)c1)c1cccnc1	0.424% (inactive)
CCn1nc(C)c(CNC(=O)C2CCC(=O)N(Cc3cccc(F)c3)C2)c1C (stereo not given)	0.585% (inactive)
COc1ccc(C(=O)NC2CC(C)(C)NC(C)(C)C2)cc1OC	0.193% (inactive)
Brc1ccc2c(c1)[C@H]1OCC[C@H]1[C@@H](c1cccs1)N2	-1.2% (inactive)

Structure (SMILES)	activation
O=[N+]([O-])c1ccccc1S(=O)(=O)Nc1cccc2cccnc12	428% (active)
COc1ccccc1OCCCCCCN1CCN(C)CC1	-0.245% (inactive)
CC1CC2=C(CC1/C=N/NC(N)=S)C(C)(C)CCC2 (stereo not given)	67.6% (active)
Cc1cc2nc3n(c2cc1C)CC1CC(C(=O)NCCC(C)C)N(C)C31 (stereo not given)	-0.707% (inactive)
CCOc1ccccc1CN1CCN(C2CCC2)CC1CCO (stereo not given)	1.34% (inactive)
CC(C)(C)C(=O)OCc1nc(-c2ccc(O)c(O)c2)cs1	170% (active)
CCc1ccc(CNC(=O)C2CCCN(c3nc4ccccc4o3)C2)cc1 (stereo not given)	-2.13% (inactive)
Cc1ccc(-c2ccc(/C=C(\C#N)C(N)=S)o2)c([N+](=O)[O-])c1	3.33% (inactive)
COc1ccc(Nc2cc(C)nc(-n3nc(C)cc3C)n2)cc1	62.8% (active)
CN1CCNC(=O)C1CC(=O)N1CC=C(c2ccc(F)cc2)CC1 (stereo not given)	-1.29% (inactive)
Cc1occc1C(=O)NC1CCCN(Cc2ccc(CC(C)C)cc2)C1 (stereo not given)	1.93% (inactive)
Cn1c(SCc2ccc(F)cc2)nnc1-c1ccncc1	1.85% (inactive)
O=C1C(=O)N(CC2COc3ccccc3O2)c2ccccc21 (stereo not given)	2.24% (inactive)
Cc1ccc(Oc2cnn(-c3ccccc3)c(=O)c2Br)cc1	2.08% (inactive)
COc1cnc(-c2ccccn2)nc1Oc1ccc(C(C)(C)C)cc1	3.2% (inactive)
COC(=O)[C@]1(C)N[C@H](CN(C)C(=O)c2ccc(C(C)(C)C)cc2)[C@@H]2C(=O)N(C)C(=O)[C@@H]21	2.43% (inactive)
Cc1[nH]n(-c2ccccc2)c(=O)c1CCOC(=O)c1ccc(C(F)(F)F)cc1	-0.83% (inactive)
CCOc1ccc(C(C)C)cc1S(=O)(=O)n1nc(C)cc1C	-3.09% (inactive)
Cc1cccc(NC(=O)CSC(N)=O)c1C	-0.357% (inactive)
COc1ccc(-c2cc(C(F)(F)F)nc(S(C)(=O)=O)n2)cc1OC	106% (active)
